The target in experiment [1] is T1, Vitamin D3 receptor (Rattus norvegicus, UniProt P13053).
T1 sequence (P13053 whole entry): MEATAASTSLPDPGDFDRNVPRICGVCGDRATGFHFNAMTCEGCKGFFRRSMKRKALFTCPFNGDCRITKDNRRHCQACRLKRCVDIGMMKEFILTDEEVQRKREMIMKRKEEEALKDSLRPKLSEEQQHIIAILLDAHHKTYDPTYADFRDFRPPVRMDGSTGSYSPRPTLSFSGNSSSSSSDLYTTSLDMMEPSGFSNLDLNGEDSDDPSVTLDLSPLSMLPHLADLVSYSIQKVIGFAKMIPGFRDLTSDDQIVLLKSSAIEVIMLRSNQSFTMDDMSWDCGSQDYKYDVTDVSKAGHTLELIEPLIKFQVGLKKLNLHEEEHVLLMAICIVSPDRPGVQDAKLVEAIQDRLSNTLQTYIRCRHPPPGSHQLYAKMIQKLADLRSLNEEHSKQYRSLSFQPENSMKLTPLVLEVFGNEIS
The experiment can be described thus: Displacement of 1-alpha,25-dihydroxyvitamin from rat recombinant VDR. An outline of the steps: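 Competitive binding against radiolabeled 1α,25-(OH)2D3 at 1 nM. Run in duplicate on two separate occasions.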

The subject of experiment [2] is HL-60. Put plainly: Induction of differention of human HL60 cells into monocytes by NBT reduction assay. The class given is functional, cell-based.
The subject of experiment [3] is HL-60. Put plainly: Ratio of ED50 for drug to 1-alpha,25-dihydroxyvitamin for HL60 cells differentiation by NBT reduction assay. Type of experiment: functional, Homo sapiens. In outline:
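Human HL-60 promyelocytes induced toward monocytic differentiation; maturation scored as percentage of cells reducing nitro blue tetrazolium. […] Experiment repeated in duplicate two times.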

Experiment [4] deals with T1, Vitamin D3 receptor. Put plainly: (§1) Activity at VDR in rat osteosarcoma cells assessed as 24-hydroxylase transcription by reporter gene assay. Type of experiment: cell-based. An outline of the steps:
(§2)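 Rat osteosarcoma cells stably carrying a 24-hydroxylase gene reporter plasmid, read as luciferase activity.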
In general terms: A reporter such as luciferase makes a cellular process visible.

Experiment [5] deals with T2, Vitamin D3 receptor (Rattus norvegicus) (UniProt P13053).
T2 sequence (whole entry): T1 sequence (P13053 whole entry)
The experiment is described as §1. Type of experiment: cell-based. In outline: as §2

In experiment [6] the test system is Mus musculus. Put plainly: Increase in serum calcium in vitamin D deficient CD1 mouse at 5.4 […], ip after 24 hrs. Type of experiment: functional, organism-based. In outline:
(§3)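 Female CD-1 mice, 6 weeks old on arrival, were fed a purified vitamin D-deficient diet for 17 weeks (n=3/group). They got a single intraperitoneal injection in 95:5 propylene glycol/ethanol vehicle. Blood was drawn predose and at multiple later times. Serum was diluted in 0.1% lanthanum chloride and calcium read by atomic absorption, reported as change from baseline.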

For experiment [7], the system named is Mus musculus. Put plainly: Increase in serum calcium in vitamin D deficient CD1 mouse at 181.5 […], ip after 24 hrs. The class given is functional, organism-based. In outline:
as §3

Experiment [8] deals with Mus musculus. Put plainly: Increase in serum calcium in vitamin D sufficient CD1 mouse at 50 ug/kg, ip. The class given is functional, organism-based. In outline:
(§4)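 Female CD-1 mice, 6-7 weeks old, were group-housed on a purified diet with 0.47% calcium and acclimated 5-7 days. Each got a single dose (n=5-6/group). Serum calcium was measured by atomic absorption after 0.1% lanthanum chloride dilution. Analysis was one-way ANOVA with pairwise comparisons.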

Experiment [9] relates to Mus musculus. Put plainly: Increase in serum calcium in vitamin D sufficient CD1 mouse at 150 ug/kg, ip. Type of experiment: functional, organism-based. An outline of the steps:
as §4

Experiment [10] relates to Mus musculus. The experiment can be described thus: Increase in serum calcium in vitamin D sufficient CD1 mouse at 33.3 ug/kg, ip. The class given is functional, organism-based. In outline: as §4
Experiment [11] concerns Mus musculus. Put plainly: Increase in serum calcium in vitamin D sufficient CD1 mouse at 33.3 ug/kg, po. The class given is functional, organism-based. In outline: as §4
In experiment [12] the test system is Mus musculus. The experiment can be described thus: Increase in serum calcium in vitamin D sufficient CD1 mouse at 150 ug/kg, po. The class given is functional, organism-based. In outline: as §4

Active and inactive are the calls of the source. The rule behind the calls is not given here. Where only a bound is given, the exact number is not on record here.

As a reminder, the Ki is the dissociation constant of the complex between target and ligand, obtained from inhibition or displacement. A word on the EC50: it is the concentration at which the effect is half-maximal. `C[C@H](CCCC(C)(C)O)C1CC[C@H]2/C(=C/C=C3/C[C@@H](O)C4=CCCO[C@@H]4C3)CCC[C@]12C` (some centres not stated): the Ki at Vitamin D3 receptor [1] came out at 30 nM. For the same compound, the EC50 with HL-60 [2] and on Vitamin D3 receptor [4] was 100 nM each time. For the same compound, in the experiment on HL-60 [3], the “Ratio ED50” value is above 100.

Take `C[C@H](CCCC(C)(C)O)C1CC[C@H]2/C(=C/C=C3\C[C@@H](O)C4=CCCO[C@@H]4C3)CCC[C@]12C` (some centres not stated): at Vitamin D3 receptor [1], the Ki amounted to 10000 nM. Also, the response in the experiment on HL-60 [2] was half-maximal at 1000 nM (EC50). The “Ratio ED50” value in the experiment on HL-60 [3] is above 1000. Moreover, in experiment [5], the result was inactive. Moreover, the result in the experiment on Mus musculus [6], in the experiment on Mus musculus [7], with Mus musculus [8], in the experiment with Mus musculus [9], in the experiment on Mus musculus [10] and in the experiment on Mus musculus [11] was Active. Moreover, in the experiment with Mus musculus [12], the outcome was Active.

As for `C=C1/C(=C\C=C2/CCC[C@]3(C)[C@@H]([C@H](C)CCCC(C)(C)O)CC[C@@H]23)C[C@@H](O)C[C@@H]1O`, the outcome with Mus musculus [6] and in the experiment with Mus musculus [7] was Active.

The record behind these values is ChEMBL document CHEMBL1138266, “Design, synthesis, and biological evaluation of a 1alpha,25-dihydroxy-19-norvitamin D3 analogue with a frozen A-ring conformation” (J Med Chem, 2007).
